Reference: publication PMC11348385 (RSC Advances, 2024)
Values joined by “and” are separate entries in the source; they are usually repeats but may differ in a detail not shown here. Equal values may be shown once.

Assays:
[1] = tested on: MCF-7 cell line; experiment: MTT colorimetric cytotoxicity assay, MCF-7; format: cell-based, human; settings: for IC50: Homo sapiens, MCF7, 72 h, read-out: IC50 MCF-7; for Selectivity index: folds more toxic regarding MCF-7 than VERO cells: VERO vs MCF-7; for selectivity class against MCF-7: high SI ≥ 5, moderate SI > 2, low SI < 2, vs VERO
[2] = tested on: HepG2 cell line; experiment: MTT colorimetric cytotoxicity assay, HepG2; format: cell-based, human; settings: for IC50: Homo sapiens, HepG2, 72 h, read-out: IC50 HepG2; for Selectivity index: folds toxic in HepG2 than in VERO cells: VERO vs HepG2; for selectivity class against HepG2: high SI ≥ 5, moderate SI > 2, low SI < 2, vs VERO
[3] = target: VEGFR-2 (Homo sapiens, UniProt P35968); experiment: In vitro VEGFR-2 kinase assay; format: biochemical
[4] = tested on: MCF-7 cells; experiment: Cell cycle distribution; format: cell-based, human; settings: MCF-7, 2.3 μM 4b, 24 h, mean ± SEM
Outline: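 MCF-7 cells treated with 2.3 μM test compound for 24 h, harvested and stained with propidium iodide. DNA content was analysed for distribution across G1, S and G2/M phases, with an untreated control alongside. Values are mean ± SEM of three independent experiments.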

[5] = tested on: MCF-7 cells; experiment: Annexin V / propidium iodide double staining apoptosis assay; format: cell-based, human; settings: MCF-7, IC50 of 4b, 24 h
[6] = tested on: BAX; experiment: BAX expression level in MCF-7 cells; format: cell-based, human; settings: MCF-7, IC50 of 4b
Outline: (§1)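 Test compound given to MCF-7 cells for 24 h; Bax and Bcl-2 expression levels then determined. Each is expressed as fold change versus untreated control cells, and the Bax/Bcl-2 ratio is calculated from these fold changes.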

[7] = tested on: Bcl-2; experiment: Bcl-2 expression level in MCF-7 cells; format: cell-based, human; settings: MCF-7, IC50 of 4b, 24 h, mean ± SEM
[8] = tested on: BAX/Bcl-2 ratio; experiment: BAX/Bcl-2 ratio in MCF-7 cells; format: cell-based, human; settings: MCF-7, IC50 of 4b
Outline: as §1

Sequence of VEGFR-2 (P35968 20-1356): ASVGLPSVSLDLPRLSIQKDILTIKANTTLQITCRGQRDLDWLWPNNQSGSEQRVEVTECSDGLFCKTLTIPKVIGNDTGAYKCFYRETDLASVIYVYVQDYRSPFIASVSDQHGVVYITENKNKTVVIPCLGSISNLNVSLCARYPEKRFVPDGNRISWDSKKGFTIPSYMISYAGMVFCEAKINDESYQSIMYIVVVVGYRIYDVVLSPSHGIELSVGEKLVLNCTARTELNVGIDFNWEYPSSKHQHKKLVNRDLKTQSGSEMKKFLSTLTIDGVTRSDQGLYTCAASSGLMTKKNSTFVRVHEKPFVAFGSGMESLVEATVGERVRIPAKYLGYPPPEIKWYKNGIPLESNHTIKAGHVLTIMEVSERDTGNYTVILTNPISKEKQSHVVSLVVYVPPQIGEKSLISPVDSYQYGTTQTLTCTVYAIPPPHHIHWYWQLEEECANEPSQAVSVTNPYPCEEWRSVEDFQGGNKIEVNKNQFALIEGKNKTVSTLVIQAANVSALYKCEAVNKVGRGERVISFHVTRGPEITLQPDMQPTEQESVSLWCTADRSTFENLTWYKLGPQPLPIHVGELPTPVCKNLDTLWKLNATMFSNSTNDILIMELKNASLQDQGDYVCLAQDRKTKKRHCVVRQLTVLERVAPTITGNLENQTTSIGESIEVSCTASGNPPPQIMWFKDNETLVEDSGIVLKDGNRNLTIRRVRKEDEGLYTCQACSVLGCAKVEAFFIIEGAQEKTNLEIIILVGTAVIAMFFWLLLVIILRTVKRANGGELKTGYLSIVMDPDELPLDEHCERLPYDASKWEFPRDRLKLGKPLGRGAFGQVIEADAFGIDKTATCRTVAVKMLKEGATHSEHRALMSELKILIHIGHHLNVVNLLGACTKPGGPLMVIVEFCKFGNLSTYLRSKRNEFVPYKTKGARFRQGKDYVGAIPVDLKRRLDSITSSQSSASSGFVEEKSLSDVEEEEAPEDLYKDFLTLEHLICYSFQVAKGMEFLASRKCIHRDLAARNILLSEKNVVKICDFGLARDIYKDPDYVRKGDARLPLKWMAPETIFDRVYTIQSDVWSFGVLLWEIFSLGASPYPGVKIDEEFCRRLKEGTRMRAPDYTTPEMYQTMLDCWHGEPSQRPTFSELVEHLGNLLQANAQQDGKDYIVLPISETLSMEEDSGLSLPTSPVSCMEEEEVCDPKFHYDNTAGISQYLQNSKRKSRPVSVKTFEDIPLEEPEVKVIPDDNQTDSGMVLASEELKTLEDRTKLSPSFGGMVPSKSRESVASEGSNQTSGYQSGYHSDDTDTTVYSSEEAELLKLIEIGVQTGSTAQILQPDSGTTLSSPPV

SMILES | IC50 [3] | IC50 [1] | Selectivity index: folds more toxic regarding MCF-7 than VERO cells [1] | selectivity class against MCF-7 [1] | IC50 [2] | Selectivity index: folds toxic in HepG2 than in VERO cells [2] | further results
COc1ccc(C2CC(c3ccc(Nc4nnc(-c5ccc(Cl)cc5)c5ccccc45)cc3)=NN2)cc1 (stereo not drawn) [Compound 3e, 4-(4-Chlorophenyl)-N-(4-[5-{4-methoxyphenyl}-4,5-dihydro-1H-pyrazol-3-yl]phenyl)phthalazin-1-amine] | 120 ± 20 nM | 80 ± 10 nM | 40.25 folds |  |  | 16.95 folds | 
O=c1nc(-c2ccc(Nc3nnc(-c4ccc(Cl)cc4)c4ccccc34)cc2)cc(-c2ccc(Cl)cc2)[nH]1 [Compound 4b, 6-(4-Chlorophenyl)-4-(4-[{4-(4-chlorophenyl)phthalazin-1-yl}amino]phenyl)pyrimidin-2(1H)-one] | 90 ± 20 nM | 60 ± 10 nM | 50.00 folds |  | 60 ± 10 nM | 50.00 folds | DNA content % G1 [4]: 53.96 ± 2.15%; DNA content % S [4]: 39.12 ± 1.92%; early apoptosis, folds over the control [5]: more than 25 folds; % Apoptosis Early ([5]; mean ± SEM): 15.06% and 15.06 ± 0.91%; % Apoptosis Late ([5]; mean ± SEM): 6.72 ± 0.31%; % Necrosis ([5]; mean ± SEM): 4.66% and 4.66 ± 0.19%; boost of Bax level vs control [6]: approximately 3 folds; Gene expression fold change BAX ([6]; 24 h, mean ± SEM): 3.3282 ± 0.67; Gene expression fold change Bcl-2 [7]: 0.374 ± 0.02; boost of Bax/Bcl2 ratio compared to the control [8]: approximately 8 folds; Gene expression fold change BAX/Bcl-2 ratio ([8]; 24 h, mean ± SEM): 8.25 ± 0.71
S=c1nc(-c2ccc(Nc3nnc(-c4ccc(Cl)cc4)c4ccccc34)cc2)cc(-c2ccc(Cl)cc2)[nH]1 [Compound 5b, 6-(4-Chlorophenyl)-4-(4-[{4-(4-chlorophenyl)phthalazin-1-yl}amino]phenyl)pyrimidin-2(1H)-thione] | 130 ± 30 nM | 110 ± 10 nM | 28.64 folds |  | 150 ± 10 nM | 21.00 folds | 
CNC(=O)c1cc(Oc2ccc(NC(=O)Nc3ccc(Cl)c(C(F)(F)F)c3)cc2)ccn1 [Sorafenib, sorafenib, reference compound] |  | 50 ± 10 nM |  |  | 30 ± 10 nM |  | 

Second part, led by results:

IC50 [3] | SMILES | IC50 [1] | Selectivity index: folds more toxic regarding MCF-7 than VERO cells [1] | selectivity class against MCF-7 [1] | IC50 [2] | Selectivity index: folds toxic in HepG2 than in VERO cells [2] | further results
1250 ± 50 nM | Clc1ccc(-c2nnc(Nc3ccc(C4=NNC(c5ccccc5)C4)cc3)c3ccccc23)cc1 (stereo not drawn) [Compound 3a, 4-(4-Chlorophenyl)-N-(4-(5-phenyl-4,5-dihydro-1H-pyrazol-3-yl)phenyl)phthalazin-1-amine] | 1160 ± 10 nM | 4.09 folds | moderate selectivity | 1270 ± 30 nM | 3.74 folds | selectivity class against HepG2 [2]: moderate selectivity
800 ± 50 nM | Clc1ccc(-c2nnc(Nc3ccc(C4=NNC(c5ccc(Cl)cc5)C4)cc3)c3ccccc23)cc1 (stereo not drawn) [Compound 3b, 4-(4-Chlorophenyl)-N-(4-(5-(4-chlorophenyl)-4,5-dihydro-1H-pyrazol-3-yl)phenyl)phthalazin-1-amine] | 830 ± 20 nM | 5.12 folds |  |  | 5.31 folds | 
840 ± 50 nM | Oc1ccccc1C1CC(c2ccc(Nc3nnc(-c4ccc(Cl)cc4)c4ccccc34)cc2)=NN1 (stereo not drawn) [Compound 3c, 2-(3-[4-{(4-[4-Chlorophenyl]phthalazin-1-yl)amino}phenyl]-4,5-dihydro-1H-pyrazol-5-yl)phenol] | 880 ± 30 nM | 4.67 folds | moderate selectivity | 1250 ± 20 nM | 3.29 folds | selectivity class against HepG2 [2]: moderate selectivity
700 ± 50 nM | Oc1ccc(C2CC(c3ccc(Nc4nnc(-c5ccc(Cl)cc5)c5ccccc45)cc3)=NN2)cc1 (stereo not drawn) [Compound 3d, 4-(3-[4-{(4-[4-Chlorophenyl]phthalazin-1-yl)amino}phenyl]-4,5-dihydro-1H-pyrazol-5-yl)phenol] | 740 ± 10 nM | 5.88 folds |  | 150 nM | 29.00 folds | 
150 ± 30 nM | O=c1nc(-c2ccc(Nc3nnc(-c4ccc(Cl)cc4)c4ccccc34)cc2)cc(-c2ccccc2)[nH]1 [Compound 4a, 4-(4-[{4-(4-Chlorophenyl)phthalazin-1-yl}amino]phenyl)-6-phenylpyrimidin-2(1H)-one] |  | 25.00 folds |  | 290 ± 10 nM | 13.79 folds | 
750 ± 50 nM | S=c1nc(-c2ccc(Nc3nnc(-c4ccc(Cl)cc4)c4ccccc34)cc2)cc(-c2ccccc2)[nH]1 [Compound 5a, 4-(4-[{4-(4-Chlorophenyl)phthalazin-1-yl}amino]phenyl)-6-phenylpyrimidin-2(1H)-thione] | 860 ± 10 nM | 4.79 folds | moderate selectivity | 800 ± 20 nM | 5.15 folds | 
